We go through 13 compounds from PubChem BioAssay.

Structures are written as SMILES. The source made the active and inactive calls.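 Rule for the calls, unless noted: active = fluorescence slope higher than the sample average by over 3 SD (cut at about -0.22 in these data, passing the limit was not always enough); inactive = the rest.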

Experiment [1] is described as follows: inhibitors of TNFa-induced NFkB p65 translocation, primary screen, imaging, HUVEC, MLSMR starter and 10KST1 sets (AID 438;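 active = inhibition above 20% together with a positive visual image hit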;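 note: compound added about 3h40 before a 20 min TNFalpha stimulation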;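 for inhibition: signal is the nuclear over cytoplasmic p65 intensity ratio per well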). Conditions: HUVEC TNFa-induced p65 nuclear translocation; cell count: measured here: nuclei count (cytotoxicity indicator), at 2.08 µM; inhibition: at 2 µM, stronger effect = higher value, 0% TNFa-plus-vehicle, 100% no-TNFa wells.
Experiment [2] can be described thus: endothelial E-selectin expression blockers – imaging, HUVEC, immunofluorescence, MLSMR starter and 10KST1 sets, primary screen (AID 487;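 active = visually confirmed hit in the image check and inhibition above 20%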;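 for inhibition: signal is fraction of cell area covered by stained E-selectin grains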;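 for nuclei count: 100% = median nuclei count of all wells on the same plate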). Conditions: HUVEC TNFalpha-induced E-selectin immunofluorescence imaging, at 2 µM; inhibition: stronger effect = higher value; nuclei count: measured here: cell number, toxicity.
A short description of experiment [3]: Primary imaging screen for DUSP6 inhibitors that restore phospho-Erk in transfected HeLa cells, chemical complementation (AID 609;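 active = compounds giving at least 50% inhibition in the cell-based MKP-3 phosphatase rescue imaging test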;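 for inhibition: phospho-Erk level distribution per well compared with pooled transfected vehicle control wells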). Conditions: HeLa MKP-3 transfected, phospho-Erk imaging KS statistic, at 10 µM, cells stimulated with TPA for 15 min.
The target in experiment [4] is Dual specificity protein phosphatase 6 (Homo sapiens) (UniProt Q16828). The experiment is described as above. Conditions: HeLa MKP-3 transfected, phospho-Erk imaging KS statistic; at 10 µM; stronger effect = higher value; cells stimulated with TPA for 15 min.
The target in experiment [5] is Voltage-gated potassium channel subunit beta-2 (Rattus norvegicus) (UniProt P62483). In words: inhibitors of rat Kvbeta2 reductase activity – biochemical, NADPH fluorescence, primary screen (AID 622).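 Note: slope of raw intensity against log time taken from 70 to 1610 s.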 Conditions: recombinant KvBeta, 4-cyanobenzaldehyde reduction, at 10 µM, stronger effect = higher value.
For experiment [6] the target is unchanged. In words: enhancers of rat Kvbeta2 NADPH turnover – biochemical, NADPH fluorescence, primary screen (AID 623;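 active = NADPH fluorescence slope more negative than the mean of all samples by about 3 SD, 99.7% confidence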;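 note: fluorescence intensity change per second fitted from 20 to 320 s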). As to conditions: Recombinant KvBeta, NADPH fluorescence decrease slope, 10 min; at 10 µM; stronger effect = lower value.
The target of experiment [7] is Alpha-2C adrenergic receptor (Homo sapiens) (UniProt P18825). The experiment can be described thus: compounds altering alpha2C-coupled GIRK flux – cell-based, HEK293 alpha2C/GIRK1/2, thallium flux, primary screen (AID 624;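 active = fluorescence slope after compound addition differing from the mean of all screened samples at 99.7% confidence, in either direction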;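 note: slope of fluorescence ratio to pre-addition baseline per second over 15 to 24 s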). Conditions: thallium flux BTC fluorescence, at 10 µM, actives lie on both sides.
The nature of experiment [8]: inhibitors of larval lipid processing in zebrafish, primary screen, whole organism, PED6 fluorescence, gall bladder and intestine (AID 686;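 active = a full or partial loss of lipid-probe fluorescence in the fish gall bladder, intestine or both, judged by eye; inactive = no fluorescence loss, or compound toxic to the fish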;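 note: larvae 5 to 7 days old with five fish per well; signal comes from phospholipase A2 cleavage of quenched PED6 carried via bile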). Conditions: Zebrafish larvae PED6 lipid processing, fluorescence scoring; screened at 20 µM (by protocol). In a few lines: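 System: live zebrafish larvae aged 5-7 days, whole organism; measure: graded gall bladder and intestinal fluorescence inhibition per well; incubation: overnight exposure; reagent: ingested quenched lipid PED6 at 100 nM; signal: By-eye fluorescence microscopy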

Experiment [9] can be described thus: loss of swimming-algae plug formation – whole organism, Chlamydomonas reinhardtii, WT vs cilia-less mutant, absorbance, 96-well, primary screen (AID 463189;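 active = inhibition at or above 50% relative to wild type and mutant plate controls; inactive = inhibition below 50%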;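 note: 0% = wild type cc124 cells in DMSO and 100% = ciliumless bld1 mutant cells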). Conditions: Chlamydomonas reinhardtii gravitaxis, OD600 absorbance, 2 days; at 10 µM; stronger effect = higher value.
Setting [10] is: measured here: cell density z-score.
[11] abbreviates: measured here: nuclear c-Myc green intensity z-score.
Where [12] appears, read: measured here: nuclear pErk red intensity z-score, stronger effect = higher value.

Chain of Dual specificity protein phosphatase 6 (Homo sapiens) (Q16828 whole entry, looked up): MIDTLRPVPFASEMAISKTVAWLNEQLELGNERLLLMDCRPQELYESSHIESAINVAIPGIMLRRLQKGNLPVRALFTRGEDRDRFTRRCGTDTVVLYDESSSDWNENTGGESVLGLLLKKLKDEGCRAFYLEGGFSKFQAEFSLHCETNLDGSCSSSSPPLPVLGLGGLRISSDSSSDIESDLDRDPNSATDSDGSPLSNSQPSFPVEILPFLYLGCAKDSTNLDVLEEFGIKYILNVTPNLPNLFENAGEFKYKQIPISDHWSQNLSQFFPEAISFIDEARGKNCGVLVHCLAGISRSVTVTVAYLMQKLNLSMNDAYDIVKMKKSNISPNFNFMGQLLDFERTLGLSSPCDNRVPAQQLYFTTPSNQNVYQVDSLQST
Chain of Voltage-gated potassium channel subunit beta-2 (Rattus norvegicus) (P62483 whole entry, looked up): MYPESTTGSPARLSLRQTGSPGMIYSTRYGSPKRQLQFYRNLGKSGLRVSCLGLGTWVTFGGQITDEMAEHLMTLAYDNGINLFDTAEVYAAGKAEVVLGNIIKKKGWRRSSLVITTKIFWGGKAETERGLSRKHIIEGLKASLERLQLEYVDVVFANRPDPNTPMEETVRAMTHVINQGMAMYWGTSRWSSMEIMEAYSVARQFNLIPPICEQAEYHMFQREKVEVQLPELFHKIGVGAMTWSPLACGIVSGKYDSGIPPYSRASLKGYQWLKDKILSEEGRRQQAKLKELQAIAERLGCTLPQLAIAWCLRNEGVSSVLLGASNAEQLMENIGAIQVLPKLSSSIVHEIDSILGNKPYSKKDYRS
Chain of Alpha-2C adrenergic receptor (Homo sapiens) (P18825 whole entry, looked up): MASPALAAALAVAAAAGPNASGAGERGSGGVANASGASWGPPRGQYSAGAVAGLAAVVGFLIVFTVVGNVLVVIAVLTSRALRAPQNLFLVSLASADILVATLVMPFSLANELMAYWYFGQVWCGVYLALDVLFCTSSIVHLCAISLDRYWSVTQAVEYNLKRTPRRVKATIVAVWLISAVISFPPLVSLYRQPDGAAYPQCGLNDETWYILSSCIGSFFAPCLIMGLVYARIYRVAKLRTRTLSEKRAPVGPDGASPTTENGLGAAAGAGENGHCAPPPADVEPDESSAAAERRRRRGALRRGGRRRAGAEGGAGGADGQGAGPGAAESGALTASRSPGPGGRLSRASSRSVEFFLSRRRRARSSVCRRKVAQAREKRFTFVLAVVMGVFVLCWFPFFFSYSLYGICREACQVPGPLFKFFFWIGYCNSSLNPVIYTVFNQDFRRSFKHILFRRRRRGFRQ

The term inhibition denotes the relative decrease from the control value, in per cent. Turning to `O=C(Nn1cnnc1)C(c1ccccc1)c1ccccc1`, the cell count in experiment [1] was found to be 338. For the same compound, the inhibition is -3.7% (inactive) in [1], -164% (inactive) in experiment [2], 1.75% (inactive) in [4] and 17.9% (inactive) in [9]. In experiment [2], the nuclei count was found to be 159%. The results for the z-score in experiment [3] (setting [10]), in experiment [3] (setting [11]) and in [3] (setting [12]) were 1.4, 0.734 and 1.08, respectively. Also, in experiment [5], the fluorescence slope is -0.417 (inactive). Also, the NADPH fluorescence slope in experiment [6] is -7.3e-05 (inactive). For the same compound, the slope in [7] was 0.00619 (inactive). Further, in [8], the compound was called inactive.
On to `COc1cc(C(=O)OCCN2CCCCC2)ccc1O`, for which the cell count in experiment [1] turned out to be 675. In addition, the inhibition in experiment [1] is -2.2% (inactive); in experiment [2] it was 38.8% (inactive); in [4] it was -3.98% (inactive); in experiment [9] it was 17.1% (inactive). The compound also came in with a nuclei count in [2] of 199%. Moreover, the z-score was -0.395 in experiment [3] (setting [10]), -0.645 in experiment [3] (setting [11]) and 0.828 in experiment [3] (setting [12]). The fluorescence slope in [5] was -0.493 (inactive). Moreover, in experiment [6], the NADPH fluorescence slope is -0.000169 (inactive). Also, the slope in experiment [7] is 0.00513 (inactive). Besides, the result in experiment [8] was inactive.
As to `Cc1ccc2[nH]c3c(N4CCN(Cc5ccccc5)CC4)ncnc3c2c1`, the cell count in [1] was determined as 328. Besides, the inhibition in experiment [1] is -7.3% (inactive); in experiment [2] it was -11.9% (inactive); in [4] it was 10.5% (inactive); in experiment [9], 38.4% (inactive). Besides, the nuclei count in [2] stood at 148%. For the same compound, the z-score in [3] (setting [10]) was 0.594; in experiment [3] (setting [11]), 0.553; in experiment [3] (setting [12]), -0.309. Also, the fluorescence slope in [5] is -0.403 (inactive). Also, the NADPH fluorescence slope in [6] was -0.000135 (inactive). Also, the slope in experiment [7] was 0.00442 (inactive). Besides, the outcome in [8] was “inactive; toxic”.
With `Cn1c(NCCN2CCCCC2)cc(=O)n(C)c1=O`, the cell count in [1] turned out to be 625. In addition, the inhibition was 4.3% (inactive) in experiment [1], -24.8% (inactive) in experiment [2], -1.12% (inactive) in experiment [4] and 9.26% (inactive) in experiment [9]. In addition, the nuclei count in experiment [2] came to 125%. The z-score was 1.35 in [3] (setting [10]), -0.0759 in [3] (setting [11]) and -0.233 in experiment [3] (setting [12]). In addition, in experiment [5], the fluorescence slope was -0.492 (inactive). Moreover, in experiment [6], the NADPH fluorescence slope is -0.000171 (inactive). For the same compound, the slope in experiment [7] is 0.00437 (inactive). The result in [8] was inactive.
For the compound `c1cncc(Oc2cccc(Oc3cccnc3)c2)c1`, the cell count in experiment [1] came out at 388. Further, the inhibition is -2.6% (inactive) in experiment [1], -116% (inactive) in [2], -2.07% (inactive) in [4] and -16% (inactive) in experiment [9]. In experiment [2], this compound registered a nuclei count of 133%. The values for the z-score in experiment [3] (setting [10]), in experiment [3] (setting [11]) and in experiment [3] (setting [12]) were -0.336, 0.96 and -0.973, respectively. The fluorescence slope in [5] is -0.426 (inactive). Besides, the NADPH fluorescence slope in [6] was -1.4e-05 (inactive). For the same compound, the slope in experiment [7] was 0.00527 (inactive). Also, in experiment [8], the result was inactive.
Take `CC(C)OC(=O)C(C#N)c1nc2ccccc2nc1N1CCCC1` (centres undefined): the cell count in experiment [1] is 485. Also, the inhibition was -22.5% (inactive) in experiment [1], -48.2% (inactive) in [2], 22.7% (inactive) in experiment [4] and 5.71% (inactive) in experiment [9]. Besides, the nuclei count in experiment [2] was determined as 129%. The z-score is 2.22 in experiment [3] (setting [10]), -1.34 in experiment [3] (setting [11]) and -1.3 in experiment [3] (setting [12]). The fluorescence slope in experiment [5] is -0.543 (inactive). For the same compound, the NADPH fluorescence slope in experiment [6] was -1.4e-05 (inactive). In addition, the slope in [7] is 0.00397 (inactive). For the same compound, in experiment [8], the result was inactive.
For the compound `COc1ccccc1C1/C(=C(/O)c2ccc(C)cc2)C(=O)C(=O)N1Cc1ccco1` (centres undefined), in experiment [1], the cell count is 550. In addition, the inhibition in experiment [1] was 9.2% (inactive); in experiment [2], 6.3% (inactive); in experiment [4], -11.5% (inactive); in experiment [9], -13.2% (inactive). The same compound came in with a nuclei count in experiment [2] of 101%. Further, the figures for the z-score in experiment [3] (setting [10]), in [3] (setting [11]) and in [3] (setting [12]) were 0.623, 0.192 and -1.11, respectively. Moreover, in [5], the fluorescence slope was -0.552 (inactive). The NADPH fluorescence slope in experiment [6] was -6.1e-05 (inactive). For the same compound, the slope in experiment [7] was 0.00643 (inactive). The call in [8] was inactive.
Consider `CCOC(=O)C1=C(CSc2nc(-c3ccncc3)ccc2C#N)OC(N)=C(C#N)C1c1cccnc1` (centres undefined), for which the cell count in [1] worked out at 701. Moreover, the inhibition in [1] was -10.4% (inactive); in [2], 45.7% (inactive); in [4] it was -8.95% (inactive); in [9] it was -5.64% (inactive). Moreover, in experiment [2], the nuclei count was determined as 173%. In addition, the z-score in [3] (setting [10]) is -0.622; in experiment [3] (setting [11]) it was 0.296; in experiment [3] (setting [12]), 2. For the same compound, in [5], the fluorescence slope is -0.283 (inactive). Besides, the NADPH fluorescence slope in experiment [6] was -5.8e-05 (inactive). Also, the slope in [7] is 0.00429 (inactive). The outcome in [8] was inactive.
With `Cc1nc(NCc2ccccc2)c(C(N)=O)c2c1COC(C)(C)C2`, the cell count in [1] came out at 643. In addition, the inhibition in experiment [1] is -5.8% (inactive); in experiment [2], -17.6% (inactive); in experiment [4] it was 9.39% (inactive); in experiment [9], -5.71% (inactive). Besides, in experiment [2], the nuclei count is 192%. Further, the z-score was 0.783 in [3] (setting [10]), 0.565 in [3] (setting [11]) and -0.208 in [3] (setting [12]). Moreover, the fluorescence slope in experiment [5] is -0.512 (inactive). For the same compound, in [6], the NADPH fluorescence slope was -7.6e-05 (inactive). Also, in experiment [7], the slope is 0.00486 (inactive). The result in experiment [8] was inactive.
Consider `COC(=O)c1ccn(C(=O)c2ccc(Cl)cc2)n1`, for which the cell count in experiment [1] is 646. Besides, the inhibition in [1] is -1.4% (inactive); in experiment [2], -13.4% (inactive); in [4], -2.91% (inactive); in experiment [9] it was 6.37% (inactive). In [2], the nuclei count was determined as 147%. Besides, the z-score in experiment [3] (setting [10]) was 1.7; in experiment [3] (setting [11]) it was -0.283; in experiment [3] (setting [12]) it was 1.25. The fluorescence slope in [5] was -0.519 (inactive). Besides, the NADPH fluorescence slope in [6] was -4e-05 (inactive). In [7], the slope is 0.00635 (inactive). Moreover, the outcome in experiment [8] was inactive.
Take `COc1ccc(NC(=O)C2CSC3c4ccccc4C(=O)N23)cc1` (centres undefined): in [1], the cell count was 376. The inhibition in experiment [1] is 0.6% (inactive); in [2] it was -32.1% (inactive); in experiment [4] it was -1.12% (inactive); in experiment [9], 127% (active). This compound returned a nuclei count in experiment [2] of 112%. Further, the z-score is -0.228 in experiment [3] (setting [10]), 0.485 in experiment [3] (setting [11]) and -1.59 in experiment [3] (setting [12]). Further, the fluorescence slope in experiment [5] is -0.355 (inactive). Also, the NADPH fluorescence slope in experiment [6] was 2.4e-05 (inactive). Moreover, in experiment [7], the slope was 0.00604 (inactive). The compound was classed as inactive in experiment [8].
Consider `COc1c(O)ccc2cnn(-c3ccccc3C)c(=O)c12`, for which the cell count in experiment [1] was 557. The inhibition in experiment [1] was -2.9% (inactive); in experiment [2], -53.4% (inactive); in [4], 9.61% (inactive); in experiment [9] it was 1.71% (inactive). In [2], this compound gave a nuclei count of 180%. The figures for the z-score in experiment [3] (setting [10]), in [3] (setting [11]) and in experiment [3] (setting [12]) were -1.01, 0.966 and 0.382, respectively. Moreover, the fluorescence slope in [5] was -0.35 (inactive). In experiment [6], the NADPH fluorescence slope is -1.2e-05 (inactive). Moreover, in experiment [7], the slope was 0.00472 (inactive). The compound was called inactive in experiment [8].
As for `Cc1ccc(C(=O)C2=C(O)C(=O)N(c3ncccn3)C2c2cccc(Cl)c2)o1` (centres undefined), the cell count in [1] amounted to 472. Besides, the inhibition in experiment [1] was -8.1% (inactive); in experiment [2], -43% (inactive); in [4] it was 0.671% (inactive); in [9] it was 1.33% (inactive). Further, the nuclei count in [2] worked out at 177%. In addition, the z-score in experiment [3] (setting [10]) is 0.573; in [3] (setting [11]), 0.527; in experiment [3] (setting [12]), -0.321. Besides, the fluorescence slope in experiment [5] is -0.287 (inactive). In [6], the NADPH fluorescence slope is -2.1e-05 (inactive). Further, the slope in experiment [7] is 0.00586 (inactive). In addition, in experiment [8], the outcome was inactive.
